Sampled rows, rich in hits. Any-hit rate of the full collection: about 1.4%.
HCV NS3 hel inh = inhibitors of HCV NS3 helicase, primary screen, biochemical, Cy5 molecular beacon fluorescence; 0.56% of 290,000 active; AID 1800, 2009; inhibition, % at 10.9 µM; NS3 helicase DNA unwinding;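 active = inhibition above the mean of all tested compounds plus 3 SD, set per campaign, cut at about 35% in these data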;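 also: 0% = DMSO wells and 100% = thioflavine S control wells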
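System: HCV NS3 helicase fragment; control set: DMSO and thioflavine S; technique: Cy5 fluorescence at 0 and 60 min, beacon hairpin quenching; reagent: beacon DNA duplex substrate plus ATP; replicates: singlicate; schedule: 1 h reaction at 25 °C, ATP-initiated; medium: MOPS buffer pH 6.5 with MgCl2, DTT, Tween20, BSA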
ZTA counter = ZTA (EBV) inhibition in EBNA-1 counter-screen; ZTA-DNA binding, fluorescence polarization; inhibition, % at 11 µM; 0.15% of 320,000 active; in the data active = inhibition above about 33%
Target sequence (P03206 whole entry, looked up): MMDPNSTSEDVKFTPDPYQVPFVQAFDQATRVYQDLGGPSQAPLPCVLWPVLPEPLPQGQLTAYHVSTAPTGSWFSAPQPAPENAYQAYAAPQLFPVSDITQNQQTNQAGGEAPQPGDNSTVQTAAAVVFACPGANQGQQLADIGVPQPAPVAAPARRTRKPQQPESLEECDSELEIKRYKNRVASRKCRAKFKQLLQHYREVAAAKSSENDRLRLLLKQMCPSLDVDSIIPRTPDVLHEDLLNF
EBNA-1 inh = EBNA-1 DNA-binding inhibitors, primary screen, biochemical, fluorescence polarization; inhibition, % at 14.8 µM; 0.34% of 300,000 active; AID 1950, 2009; in the data active = inhibition above about 28%
CTSL1 counter = Fasciola hepatica cathepsin L1 inhibitors, primary screen, counter-screen for PFM18AAP inhibitor project, biochemical, QFRET, fluorogenic peptide substrate | recombinant F. hepatica cathepsin L1, Z-Leu-Arg-MCA fluorescence | inhibition, % at 5.96 µM | 0.49% of 300,000 active | AID 1906, 2009;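 active = inhibition above the mean of all tested compounds plus 3 SD, set per screening campaign, cut at about 17% in these data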;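 also: 0% = plate median of test compound wells and 100% = 1 µM Z-Phe-Ala-diazomethylketone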
EBNA-1 confirm = EBNA-1 DNA-binding inhibitors, retest, confirmation, biochemical, fluorescence polarization, triplicate. shares compounds with EBNA-1 inh. Recombinant EBNA-1 DBD, Cy5-DNA fluorescence polarization. inhibition, % at 14.8 µM. 35% of 830 active;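 active = mean inhibition across replicates above a set limit taken from the earlier primary screen, cut at about 28% in these data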;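 also: plate controls were EBNA-1 protein with DMSO for no effect and wells lacking EBNA-1 for full effect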
ZTA counter trip = EBV Zta DNA binding inhibitors, counter-screen for EBNA-1 inhibitor project, biochemical, fluorescence polarization, triplicate; 830 tested, under 10 active; AID 2328, 2010; shares compounds with EBNA-1 inh; inhibition, % at 11.1 µM; Zta-ZRE DNA binding, Cy5 fluorescence polarization;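 active = mean inhibition over triplicates above a set limit taken from the primary EBNA-1 screen, cut at about 37% in these data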;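 also: purified full length Zta protein with Cy5 labeled ZRE DNA probe; 0% = Zta with DMSO and 100% = wells lacking Zta protein; inhibitors lower polarization by freeing the labeled DNA probe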
* hit, by the source's call; nt = not tested or not shown.

SMILES	HCV NS3 hel inh	ZTA counter	EBNA-1 inh	CTSL1 counter	EBNA-1 confirm	ZTA counter trip
COc1ccc(NC(=O)CCS(=O)(=O)c2ccc(OC)cc2)cc1	-9	-8	-8	-4	nt	nt
CCOC(=O)C1Nc2ccc(C)cc2C2C=CCC12 (centres undefined)	nt	-1	3	1	nt	nt
COc1ccc(-n2c(=S)[nH]c3cc(C(=O)NCc4ccccc4OC)ccc3c2=O)c(OC)c1	5	0	-12	-2	nt	nt
COc1ccc(-c2csc(NC(=S)NC(=O)c3ccc(S(=O)(=O)N(C)C)cc3)n2)cc1OC	-16	15	46*	1	59*	41*
COc1ccc(CNC(=S)N2CCN(S(=O)(=O)c3cccc(F)c3)CC2)cc1	-14	2	40*	-4	73*	7
Cc1ccc2c(c1)N1C(=O)c3ccccc3C1C1=C(CC(C)(C)CC1=O)N2 (centres undefined)	-6	6	93*	1	-11	-5
Cc1sc2nc(SCC(=O)Nc3ccccc3F)[nH]c(=O)c2c1C	-10	1	30*	4	42*	-16
Cc1occc1C(=O)NNC(=O)c1ccc(S(=O)(=O)N(C)C)cc1	nt	-4	nt	nt	nt	nt
Cc1nonc1OCCNCCNc1ccc([N+](=O)[O-])cc1Cl	-10	-7	-14	0	nt	nt
COCCOC(=O)c1c(NC(=O)CNc2ccc(C)c(F)c2)sc(C(N)=O)c1C	5	-3	42*	-3	14	14
COCCn1c(=NC(=O)c2ccc(S(=O)(=O)N3CCOCC3)cc2)sc2cc(S(N)(=O)=O)ccc21	-8	-6	0	2	nt	nt
CC1Nc2nc(N(C)C)[nH]c(=O)c2NC1C (centres undefined)	2	3	-3	-2	nt	nt
CSCC[C@H](NC(=O)c1cccnc1)c1nnc2ccccn12	6	11	4	2	nt	nt
CCOC(=O)c1cnc(N)nc1C(F)(F)F	6	-4	-7	2	nt	nt
COc1ccc(NC(=O)Nc2ccc(OC)cc2)cc1	0	4	54*	2	32*	0
COc1ccc(-c2cc(C(=O)Nc3c(C)nn(Cc4ccccc4)c3C)no2)cc1	-1	-11	14	2	nt	nt
COc1ccc(-n2nnnc2SCC(=O)c2ccc3c(c2)OCCO3)cc1	0	-7	28*	1	25	15
CCN(C(=O)COc1ccccc1[N+](=O)[O-])C1CCS(=O)(=O)C1 (centres undefined)	8	-4	1	-1	nt	nt
Cc1csc(NC(=O)c2ccc(C)c([N+](=O)[O-])c2)n1	-9	9	-2	-1	nt	nt
CN(C)c1ccc(C(C(=O)NCC2CCCO2)N(Cc2ccccc2)C(=O)c2snc(C(N)=O)c2N)cc1 (centres undefined)	-9	1	-6	-2	nt	nt
NC(=S)N/N=C/c1ccc(/C=N/NC(N)=S)cc1	-4	6	68*	32*	34*	4
Cc1cccc(NC(=O)N2CCCC2C(=O)NCc2ccccc2)c1 (centres undefined)	-3	-4	6	-2	nt	nt
CCOC(=O)c1cc2c(=O)[nH]ccc2nc1C	4	-8	-17	1	nt	nt
CCOC(=O)c1c(C)[nH]c(C(=O)OCC(=O)Nc2ccc(OC)c(Cl)c2)c1C	3	22	94*	0	32*	-5
CCN(C(=O)COC(=O)/C=C/c1cnc2ccccc2n1)C1CCS(=O)(=O)C1 (centres undefined)	-3	16	1	-1	nt	nt
SMILES	HCV NS3 hel inh	ZTA counter	EBNA-1 inh	CTSL1 counter	EBNA-1 confirm	ZTA counter trip
O=C(NNC(=O)c1ccc(NC(=O)c2ccccc2)cc1)c1ccc(F)cc1	-5	5	67*	1	103*	4
O=C(CSc1ccc(Cl)cc1)c1ccco1	9	-7	5	6	nt	nt
CCOC(=O)c1cc2c(C)n(-c3ccc(OCC)cc3)c(C)c2cc(C(=O)OCC)c1=O	4	-9	4	0	nt	nt
CC(=O)c1cccc(CN2CCCC(C(=O)Nc3cccc(-n4cccn4)c3)C2)c1 (centres undefined)	-10	3	9	-1	nt	nt
CC1CCCCC1NC(=O)C1CCC(CNS(=O)(=O)c2ccccc2)CC1 (centres undefined)	-10	-3	31*	-2	9	6
Nc1ccc2nc3c(=O)n(CCc4ccccc4)c(=O)[nH]c3nc2c1	19	-7	-13	0	nt	nt
Cc1c(Cl)cccc1NC(=O)c1ccc(OCC(=O)NCc2ccccc2)cc1	-8	-2	33*	-3	44*	14
O=C(Nc1cccc(C(F)(F)F)c1)c1ccc2nc(-c3ccco3)c(-c3ccco3)nc2c1	23	-21	68*	2	4	8
COc1ccc(OCC#CCNC(C)(C)C)cc1	-2	3	-2	0	nt	nt
O=C(Cn1c(O)c(/C=C2\C=Nc3ccc(Br)cc32)sc1=O)N1CCCC1	0	-5	29*	5	10	-1
CN(C(=O)c1ccncc1)C1CCCN(Cc2ccccc2F)C1 (centres undefined)	-5	-6	-9	-3	nt	nt
O=C1/C(=C\c2ccc(O)cc2)SC(=S)N1c1cccnc1	4	7	31*	3	21	11
CCOC(=O)N1CCN(S(=O)(=O)c2ccc(F)c(C(=O)Nc3cccc(Cl)c3C)c2)CC1	-12	-8	81*	-2	12	-2
O=C(NCCCN1CCCC1)c1ccc2c(c1)N(Cc1ccccc1)CCS2	-55	-9	1	-3	nt	nt
COc1ccc(NC(=O)c2cc(S(=O)(=O)N3CCc4ccccc43)cn2C)cc1OC	-5	7	40*	2	39*	-1
CCOC(=O)[C@H]1[C@H]2COc3ccc(OC)cc3[C@@H]2N2C(=O)c3ccc(Cl)cc3NC(=O)[C@@]12C	nt	-1	13	-2	nt	nt
COc1ccc(C(=O)NCCCOc2cccc(NC(C)=O)c2)cc1	-2	-17	-6	-5	nt	nt
O=C(NCC1OCCc2ccccc21)c1ccc(NC(=O)c2ccc(Cl)cc2Cl)cc1 (centres undefined)	-1	4	70*	-3	47*	-2
O=c1cc(-c2ccccc2Cl)oc2ccc([N+](=O)[O-])c(O)c12	5	-3	-3	1	nt	nt
COc1ccc(-n2c(SCC(=O)NCCCN3CCCC3=O)nnc2C(C)N2CCCCC2)cc1 (centres undefined)	-6	-3	41*	3	2	0
CCOC(=O)C(Cc1ccc(NC(=O)/C(=C/c2ccccc2)NC(=O)c2ccccc2)cc1)N1C(=O)c2ccccc2C1=O (centres undefined)	-2	10	41*	1	11	8

Assay outcomes (PubChem BioAssay)
